Experimental data from PMC6525002 (Cancer Management and Research, 2019).
Values joined by “and” are separate entries in the source; they are usually repeats but may differ in a detail not shown here. Equal entries are not always repeated. “Also recorded” adds a separate entry of the source.

Key:
[1] = 12 healthy volunteers, cited from earlier work
EGFR = conditions: read-out: half maximal inhibitory concentration on EGFR; in vitro; cited from earlier work
EGFR phosphorylation = conditions: in vivo, preclinical; cited from earlier work
[2] = tested on: advanced NSCLC with EGFR gene mutations; assay: Phase Ib clinical antitumor activity; format: in vivo, human
[3] = tested on: other investigated kinases; conditions: in vitro; cited from earlier work
[4] = tested on: patients with advanced NSCLC and EGFR gene mutations; assay: Phase Ib safety and toxicity; format: in vivo, human
Outline: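 3+3 dose escalation (modified Fibonacci) of oral test compound, 100–650 mg flat doses twice daily for 28 days. Safety population was all patients dosed at least once. AEs were graded by NCI CTCAE v4.0. Haematology, liver and renal labs were taken predose on Days 1, 8, 15, 22 and 29, plus ECG, echocardiography and chest X-ray. MTD was defined by >1 DLT per dose level.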

patients = assay: Ongoing study exploring higher simotinib doses; format: in vivo, human; conditions: 800 mg, 3 patients

Q: Which “average clearance (CL) T1/2” value ([1]; dose range 25–500 mg) does the source give for simotinib here?
A: 8 to 12 h

Q: And the tolerability ([1]; phase Ia)?
A: well tolerated

Q: And the IC50 (EGFR)?
A: 19.9 nM

Q: What about the “antitumor activity in nude xenograft model” value (EGFR phosphorylation) of the same substance?
A: inhibiting EGFR phosphorylation

Q: What about the “deaths during the whole study” value ([2]; 100 mg group) of the same substance?
A: 2 deaths

Q: What about the “deaths during the whole study” value ([2]; 200 mg group) of the same substance?
A: 3 deaths

Q: And the “deaths during the whole study” value ([2]; 300 mg group)?
A: 1 deaths

Q: And the “deaths during the whole study” value ([2]; 400 mg group)?
A: 1 deaths

Q: What about the “partial response in patients with brain metastases” value ([2]; 500 mg, 12 patients) of the same substance?
A: 16.7% and 16%

Q: What about the “partial response in patients with brain metastases” value ([2]; 650 mg, 6 patients) of the same substance?
A: 50%

Q: What about the “stable disease as best response” value ([2]; 41 patients, RECIST 1.1) of the same substance?
A: 46.3%

Q: And the “deaths during the whole study (treatment phase and follow-up period)” value ([2]; all doses)?
A: 7 deaths

Q: And the “survival rate at 1-year” value ([2]; all doses)?
A: 88.2%

Q: And the “median PFS” value ([2]; all doses, Kaplan–Meier, 95%CI 4.7, 12.1)?
A: 9.9 months

Q: And the “median OS” value ([2]; all doses, Kaplan–Meier, 95%CI 12.3, 22.5)?
A: 14.6 months

Q: And the “patients with brain metastases who achieved partial response on these metastases” value ([2]; of the 18 patients with brain metastases)?
A: 5 patients

Q: And the “activity on other investigated kinases” value [3]?
A: no significant activity

Q: And the Aminotransferase elevation ([4]; 100 mg twice daily, N=2)?
A: 0 n (%)

Q: And the Bilirubin elevation ([4]; 100 mg twice daily, N=2)?
A: 0 n (%)

Q: What about the Diarrhea ([4]; 100 mg twice daily, N=2) of the same substance?
A: 0 n (%)

Q: What about the Erythrocyte reduction ([4]; 100 mg twice daily, N=2) of the same substance?
A: 0 n (%)

Q: And the Fatigue ([4]; 100 mg twice daily, N=2)?
A: 2 (100) n (%)

Q: What about the Neutropenia ([4]; 100 mg twice daily, N=2) of the same substance?
A: 0 n (%)

Q: What about the Pruritus ([4]; 100 mg twice daily, N=2) of the same substance?
A: 2 (100) n (%)

Q: What about the Rash ([4]; 100 mg twice daily, N=2) of the same substance?
A: 1 (50.0) n (%)

Q: And the Aminotransferase elevation ([4]; 200 mg twice daily, N=3)?
A: 0 n (%)

Q: What about the Bilirubin elevation ([4]; 200 mg twice daily, N=3) of the same substance?
A: 2 (66.7) n (%)

Q: And the Diarrhea ([4]; 200 mg twice daily, N=3)?
A: 3 (100) n (%)

Q: What about the Erythrocyte reduction ([4]; 200 mg twice daily, N=3) of the same substance?
A: 1 (33.3) n (%)

Q: And the Fatigue ([4]; 200 mg twice daily, N=3)?
A: 1 (33.3) n (%)

Q: And the Neutropenia ([4]; 200 mg twice daily, N=3)?
A: 3 (100) n (%)

Q: And the Pruritus ([4]; 200 mg twice daily, N=3)?
A: 2 (66.7) n (%)

Q: What about the Rash ([4]; 200 mg twice daily, N=3) of the same substance?
A: 2 (66.7) n (%)

Q: And the Aminotransferase elevation ([4]; 300 mg twice daily, N=3)?
A: 1 (33.3) n (%)

Q: What about the Bilirubin elevation ([4]; 300 mg twice daily, N=3) of the same substance?
A: 2 (66.7) n (%)

Q: What about the Diarrhea ([4]; 300 mg twice daily, N=3) of the same substance?
A: 3 (100) n (%)

Q: What about the Erythrocyte reduction ([4]; 300 mg twice daily, N=3) of the same substance?
A: 0 n (%)

Q: And the Fatigue ([4]; 300 mg twice daily, N=3)?
A: 2 (66.7) n (%)

Q: What about the Neutropenia ([4]; 300 mg twice daily, N=3) of the same substance?
A: 1 (33.3) n (%)

Q: And the Pruritus ([4]; 300 mg twice daily, N=3)?
A: 1 (33.3) n (%)

Q: What about the Rash ([4]; 300 mg twice daily, N=3) of the same substance?
A: 0 n (%)

Q: What about the “death during the treatment phase” value ([4]; 400 mg dose) of the same substance?
A: 1 patient

Q: What about the “patients with at least 1 study drug-related AE” value ([4]; 400 mg dose group) of the same substance?
A: 86.7%

Q: And the Aminotransferase elevation ([4]; 400 mg twice daily, N=15)?
A: 2 (13.3) n (%)

Q: What about the Bilirubin elevation ([4]; 400 mg twice daily, N=15) of the same substance?
A: 1 (6.7) n (%)

Q: And the Diarrhea ([4]; 400 mg twice daily, N=15)?
A: 7 (46.7) n (%)

Q: What about the Erythrocyte reduction ([4]; 400 mg twice daily, N=15) of the same substance?
A: 4 (26.7) n (%)

Q: And the Fatigue ([4]; 400 mg twice daily, N=15)?
A: 2 (13.3) n (%)

Q: What about the Neutropenia ([4]; 400 mg twice daily, N=15) of the same substance?
A: 3 (20.0) n (%)

Q: And the Pruritus ([4]; 400 mg twice daily, N=15)?
A: 4 (26.7) n (%)

Q: And the Rash ([4]; 400 mg twice daily, N=15)?
A: 2 (13.3) n (%)

Q: What about the “patients with at least 1 study drug-related AE” value ([4]; 500 mg dose group) of the same substance?
A: 91.7%

Q: And the “AEs of grade ≥3” value ([4]; 500 mg group)?
A: 3 patients

Q: What about the Aminotransferase elevation ([4]; 500 mg twice daily, N=12) of the same substance?
A: 2 (16.7) n (%)

Q: And the Bilirubin elevation ([4]; 500 mg twice daily, N=12)?
A: 2 (16.7) n (%)

Q: What about the Diarrhea ([4]; 500 mg twice daily, N=12) of the same substance?
A: 7 (58.3) n (%)

Q: What about the Erythrocyte reduction ([4]; 500 mg twice daily, N=12) of the same substance?
A: 2 (16.7) n (%)

Q: What about the Fatigue ([4]; 500 mg twice daily, N=12) of the same substance?
A: 3 (25.0) n (%)

Q: What about the Neutropenia ([4]; 500 mg twice daily, N=12) of the same substance?
A: 2 (16.7) n (%)

Q: What about the Pruritus ([4]; 500 mg twice daily, N=12) of the same substance?
A: 1 (8.3) n (%)

Q: And the Rash ([4]; 500 mg twice daily, N=12)?
A: 9 (75.0) n (%)

Q: And the Aminotransferase elevation ([4]; 650 mg twice daily, N=6)?
A: 3 (50.0) n (%)

Q: What about the Bilirubin elevation ([4]; 650 mg twice daily, N=6) of the same substance?
A: 0 n (%)

Q: What about the Diarrhea ([4]; 650 mg twice daily, N=6) of the same substance?
A: 3 (50.0) n (%)

Q: And the Erythrocyte reduction ([4]; 650 mg twice daily, N=6)?
A: 2 (33.3) n (%)

Q: And the Fatigue ([4]; 650 mg twice daily, N=6)?
A: 0 n (%)

Q: What about the Neutropenia ([4]; 650 mg twice daily, N=6) of the same substance?
A: 2 (33.3) n (%)

Q: And the Pruritus ([4]; 650 mg twice daily, N=6)?
A: 0 n (%)

Q: And the Rash ([4]; 650 mg twice daily, N=6)?
A: 3 (50) n (%)

Q: And the “patients with at least 1 study drug-related AE” value ([4]; 100, 200, 300, and 650 mg dose groups)?
A: all patients

Q: What about the tolerability ([4]; 100 to 650 mg twice daily) of the same substance?
A: well tolerated

Q: And the “dose-limiting toxicity (DLT)” value ([4]; 100 to 650 mg twice daily, 28 days)?
A: no dose-limiting toxicities; also recorded: No DLT was observed

Q: And the Aminotransferase elevation ([4]; Total N=41)?
A: 8 (19.5) n (%)

Q: What about the Bilirubin elevation ([4]; Total N=41) of the same substance?
A: 7 (17.1) n (%)

Q: And the Diarrhea ([4]; Total N=41)?
A: 23 (56.1) n (%)

Q: What about the Erythrocyte reduction ([4]; Total N=41) of the same substance?
A: 9 (22.0) n (%)

Q: And the Fatigue ([4]; Total N=41)?
A: 10 (24.4) n (%)

Q: What about the Neutropenia ([4]; Total N=41) of the same substance?
A: 11 (26.8) n (%)

Q: And the Pruritus ([4]; Total N=41)?
A: 10 (24.4) n (%)

Q: And the Rash ([4]; Total N=41)?
A: 17 (41.5) n (%)

Q: And the “AEs of grade ≥3, patients” value ([4]; all doses, 7 of 41 patients)?
A: 17.1%

Q: And the “patients with at least one study drug-related AE” value ([4]; all doses, 38 of 41 patients)?
A: 92.7%

Q: And the “patients with at least one AE” value ([4]; all doses, 39 of 41 patients)?
A: 95.1%

Q: And the “anemia, frequency” value ([4]; all doses, 41 patients)?
A: 22.0%

Q: And the “diarrhea, frequency” value ([4]; all doses, 41 patients)?
A: 56.1%

Q: And the “fatigue, frequency” value ([4]; all doses, 41 patients)?
A: 24.4%

Q: And the “increased level of aminotransferase, frequency” value ([4]; all doses, 41 patients)?
A: 19.5%

Q: What about the “increased level of bilirubin, frequency” value ([4]; all doses, 41 patients) of the same substance?
A: 17.1%

Q: And the “neutropenia, frequency” value ([4]; all doses, 41 patients)?
A: 26.8%

Q: And the “pruritus, frequency” value ([4]; all doses, 41 patients)?
A: 24.4%

Q: And the “rash, frequency” value ([4]; all doses, 41 patients)?
A: 41.5%

Q: What about the “maximum tolerated dose (MTD)” value ([4]; doses of up to 650 mg twice daily) of the same substance?
A: not found; also recorded: not reached

Q: And the “patients who discontinued the study” value ([4]; one patient, 500 mg)?
A: 2.4%

Q: And the bradycardia (patients)?
A: 1 patient

Q: What about the “decreased blood pressure of <90/60 mmHg” value (patients) of the same substance?
A: occurred in all patients

Q: And the “dose reduction due to cardiovascular events” value (patients)?
A: 1 patient
